Reference: ChEMBL document CHEMBL1154014, “Discovery of a novel class of 2-mercaptohexanoic acid derivatives as highly active PPARalpha agonists” (Bioorg Med Chem Lett, 2009)
The source made the active and inactive calls. The calls are words filed in the database; no cut-off is given here.

What was measured:
[1] = biological target: T1, Peroxisome proliferator-activated receptor alpha (Homo sapiens) (UniProt Q07869); experiment: Agonist activity at human PPARalpha expressed in african green monkey COS7 cells at 1 uM by Gal4 transactivation assay relative to GW-7647; assay type: functional, cell-based; details: COS-7
T1 sequence (whole entry): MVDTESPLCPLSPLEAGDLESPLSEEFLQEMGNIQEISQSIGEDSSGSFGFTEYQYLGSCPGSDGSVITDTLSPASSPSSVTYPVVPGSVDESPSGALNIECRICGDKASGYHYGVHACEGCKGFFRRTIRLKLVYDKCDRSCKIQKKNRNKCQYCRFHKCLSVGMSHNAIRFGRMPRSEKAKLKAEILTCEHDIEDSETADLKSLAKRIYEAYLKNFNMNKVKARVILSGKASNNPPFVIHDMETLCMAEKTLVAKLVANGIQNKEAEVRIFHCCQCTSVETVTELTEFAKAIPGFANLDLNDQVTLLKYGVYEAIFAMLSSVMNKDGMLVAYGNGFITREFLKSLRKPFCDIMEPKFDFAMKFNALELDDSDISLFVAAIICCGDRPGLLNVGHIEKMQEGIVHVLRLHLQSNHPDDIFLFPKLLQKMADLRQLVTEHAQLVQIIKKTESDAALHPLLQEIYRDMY

[2] = biological target: T2, Peroxisome proliferator-activated receptor gamma (Homo sapiens) (UniProt P37231); experiment: Agonist activity at human PPARgamma expressed in african green monkey COS7 cells at 1 uM by Gal4 transactivation assay relative to pioglitazone; assay type: functional, cell-based; details: COS-7
T2 sequence (whole entry): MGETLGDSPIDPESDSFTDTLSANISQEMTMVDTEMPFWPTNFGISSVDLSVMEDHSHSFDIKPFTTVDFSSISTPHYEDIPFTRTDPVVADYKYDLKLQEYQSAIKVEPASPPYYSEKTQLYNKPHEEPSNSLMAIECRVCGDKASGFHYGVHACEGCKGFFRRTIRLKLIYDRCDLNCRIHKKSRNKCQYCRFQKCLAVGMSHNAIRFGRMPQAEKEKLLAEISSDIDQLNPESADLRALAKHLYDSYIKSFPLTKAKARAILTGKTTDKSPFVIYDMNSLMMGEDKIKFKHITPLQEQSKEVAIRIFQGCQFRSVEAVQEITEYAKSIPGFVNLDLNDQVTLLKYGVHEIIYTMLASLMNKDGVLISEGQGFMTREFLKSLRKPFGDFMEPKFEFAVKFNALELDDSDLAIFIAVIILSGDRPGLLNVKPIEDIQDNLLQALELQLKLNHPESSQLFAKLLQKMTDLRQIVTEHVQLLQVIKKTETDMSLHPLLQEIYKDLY

[3] = biological target: T3, Peroxisome proliferator-activated receptor alpha (Homo sapiens, UniProt Q07869); experiment: Agonist activity at human PPARalpha expressed in african green monkey COS7 cells by Gal4 transactivation assay; assay type: functional, cell-based, COS-7
T3 sequence (Q07869 whole entry): T1 sequence (whole entry)
Method in brief: (§1)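 COS7 cells were grown in DMEM with FCS, sodium pyruvate and penicillin/streptomycin at 37 °C, 5% CO2, and seeded at 30,000 cells/well the day before transfection. They were lipofected with pFR-Luc, pRL-SV40 and the Gal4-hPPAR-LBD plasmid of each subtype. After 5 h, cells received serum-free DMEM with 0.1% DMSO plus compound, incubated overnight, then Dual-Glo luciferase read-out. Triplicate wells, ≥3 independent experiments; EC50 from mean values.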

[4] = biological target: T4, Peroxisome proliferator-activated receptor delta (Homo sapiens) (UniProt Q03181); experiment: Agonist activity at human PPARbeta expressed in african green monkey COS7 cells at 10 uM by Gal4 transactivation assay; assay type: functional, cell-based; details: COS-7
T4 sequence (whole entry): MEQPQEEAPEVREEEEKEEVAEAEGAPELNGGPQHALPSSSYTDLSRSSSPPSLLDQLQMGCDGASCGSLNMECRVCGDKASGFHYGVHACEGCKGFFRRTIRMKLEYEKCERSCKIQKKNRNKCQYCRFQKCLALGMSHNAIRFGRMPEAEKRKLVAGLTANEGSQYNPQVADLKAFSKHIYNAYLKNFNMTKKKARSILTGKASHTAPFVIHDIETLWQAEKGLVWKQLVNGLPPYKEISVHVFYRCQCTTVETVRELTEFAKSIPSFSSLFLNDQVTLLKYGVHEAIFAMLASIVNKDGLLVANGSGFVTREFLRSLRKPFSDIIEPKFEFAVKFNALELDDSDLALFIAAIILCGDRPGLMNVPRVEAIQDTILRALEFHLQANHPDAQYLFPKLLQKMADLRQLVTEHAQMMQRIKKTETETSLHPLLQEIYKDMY

[5] = biological target: T5, Peroxisome proliferator-activated receptor gamma (Homo sapiens, UniProt P37231); experiment: Agonist activity at human PPARgamma expressed in african green monkey COS7 cells by Gal4 transactivation assay; assay type: functional, cell-based, COS-7; method in brief: as §1
T5 sequence (P37231 whole entry): T2 sequence (whole entry)

[6] = biological target: T4, Peroxisome proliferator-activated receptor delta (Homo sapiens); experiment: Agonist activity at human PPARbeta expressed in african green monkey COS7 cells at 10 uM by Gal4 transactivation assay relative to L165041; assay type: functional, cell-based; details: COS-7
COS-7 = experiment: Selectivity ratio of EC50 for human PPARgamma to EC50 for human PPARalpha expressed in african green monkey COS7 cells; assay type: cell-based
[7] = biological target: T2, Peroxisome proliferator-activated receptor gamma (Homo sapiens); experiment: Agonist activity at human PPARgamma expressed in african green monkey COS7 cells at 10 uM by Gal4 transactivation assay; assay type: functional, cell-based; details: COS-7
[8] = biological target: T1, Peroxisome proliferator-activated receptor alpha (Homo sapiens); experiment: Agonist activity at human PPARalpha expressed in african green monkey COS7 cells at 10 uM by Gal4 transactivation assay; assay type: functional, cell-based; details: COS-7
[9] = biological target: T6, Peroxisome proliferator-activated receptor delta (Homo sapiens, UniProt Q03181); experiment: Agonist activity at human PPARbeta expressed in african green monkey COS7 cells by Gal4 transactivation assay; assay type: functional, cell-based, COS-7; method in brief: as §1
T6 sequence (Q03181 whole entry): T4 sequence (whole entry)

[10] = biological target: T4, Peroxisome proliferator-activated receptor delta (Homo sapiens); experiment: Agonist activity at human PPARbeta expressed in african green monkey COS7 cells at 1 uM by Gal4 transactivation assay relative to L165041; assay type: functional, cell-based; details: COS-7

| SMILES | Activity [1] [%] | Activity [2] [%] | EC50 [3] [µM] | Activity [4] | EC50 [5] [µM] | Activity [6] [%] | Activity [7] | Activity [8] | EC50 [9] [µM] | Activity [10] [%] | Ratio EC50 (COS-7) |
| --- | --- | --- | --- | --- | --- | --- | --- | --- | --- | --- | --- |
| CCCC[C@@H](Sc1ccc(OCCCOc2cccc(C)c2C)cc1)C(=O)O | 115 | 125 | 0.011 | inactive | 3.9 |  |  |  |  |  |  |
| CCCCC(Sc1ccc(OCCCOc2cccc3c2CCCC3)cc1)C(=O)O (centres undefined) | 101 | 107 | 0.19 | inactive | 8.1 |  |  |  |  |  |  |
| CCCCC(Sc1ccc(OCCCOc2ccc(C)cc2)cc1)C(=O)O (centres undefined) | 91 | 87 | 0.085 |  | 0.93 | 31 |  |  |  |  |  |
| CCCCC(Sc1ccc(OCCCOc2ccccc2)cc1)C(=O)O (centres undefined) | 76 | 83 | 0.29 | inactive | 2.6 |  |  |  |  |  | 9 |
| CCCCC(Sc1ccc(OCCCOc2ccc3ncccc3c2)cc1)C(=O)O (centres undefined) | 95 | 49 | 0.22 | inactive | 1.3 |  |  |  |  |  | 6 |
| CCCCC(Sc1ccc(OCCCOc2ccccc2OC)cc1)C(=O)O (centres undefined) | 92 | 85 | 0.55 | inactive | 1.6 |  |  |  |  |  |  |
| CCCC[C@H](Sc1ccc(OCCCOc2cccc(C)c2C)cc1)C(=O)O | 94 | 77 | 1.7 | inactive | 9.9 |  |  |  |  |  |  |
| Cc1cccc(OCCCOc2ccc(CCC(=O)O)cc2)c1C | 63 | 54 | 13.8 |  | 15.7 |  |  |  | 11.2 | 72 |  |
| CCCCC(Sc1ccc(OCCCOc2ccc(C)c(C)c2)cc1)C(=O)O (centres undefined) | 72 | 61 | 0.021 | inactive | 3.5 |  |  |  |  |  |  |
| Cc1cccc(OCCCOc2ccc(SCC(=O)O)cc2)c1C | 81 | 77 | 0.6 |  | 3.8 |  |  |  | 1.4 | 52 |  |

Further lines, with some results ahead:

| Activity [1] [%] | Activity [2] [%] | EC50 [3] [µM] | Activity [4] | EC50 [5] [µM] | Activity [6] [%] | Activity [7] | Activity [8] | EC50 [9] [µM] | Activity [10] [%] | SMILES | Ratio EC50 (COS-7) |
| --- | --- | --- | --- | --- | --- | --- | --- | --- | --- | --- | --- |
| 64 | 114 | 0.25 | inactive | 2.3 |  |  |  |  |  | CCCCC(Sc1ccc(OCCCOc2ccccc2C)cc1)C(=O)O (centres undefined) |  |
| 98 | 91 | 0.15 | inactive | 5.3 |  |  |  |  |  | CCCCC(Sc1ccc(OCCCOc2cccc(C(C)C)c2)cc1)C(=O)O (centres undefined) |  |
| 80 | 96 | 0.09 | inactive | 3 |  |  |  |  |  | CCCCC(Sc1ccc(OCCCOc2cccc(C)c2)cc1)C(=O)O (centres undefined) |  |
| 85 | 85 | 0.049 | inactive | 1.2 |  |  |  |  |  | CCCCC(Sc1ccc(OCCCOc2cccc(OC)c2)cc1)C(=O)O (centres undefined) |  |
| 89 | 92 | 2 | inactive | 4.1 |  |  |  |  |  | CCCCC(Sc1ccc(OCCCOc2ccccc2C(C)C)cc1)C(=O)O (centres undefined) |  |
|  |  |  | inactive |  |  | inactive | inactive |  |  | CCCC/C(=C\c1ccc(OCCCOc2cccc(C)c2C)cc1)C(=O)O |  |
| 125 | 108 | 0.11 | inactive | 0.54 |  |  |  |  |  | CCCCC(Sc1ccc(OCCCOc2ccc(-c3ccccc3)cc2)cc1)C(=O)O (centres undefined) | 5 |
| 73 | 120 | 1.5 | inactive | 4.2 |  |  |  |  |  | CCCCC(Cc1ccc(OCCCOc2cccc(C)c2C)cc1)C(=O)O (centres undefined) |  |
| 113 | 82 | 0.056 | inactive | 3 |  |  |  |  |  | CCCCC(Sc1ccc(OCCCOc2cccc(C)c2C)cc1)C(=O)O (centres undefined) | 54 |
| 65 | 96 | 0.39 | inactive | 7.8 |  |  |  |  |  | CCCCC(Sc1ccc(OCCCOc2ccc(Cl)c(C(F)(F)F)c2)cc1)C(=O)O (centres undefined) |  |
| 75 | 68 | 0.025 | inactive | 4.6 |  |  |  |  |  | CCCCC(Sc1ccc(OCCCOc2cccc(C(F)(F)F)c2)cc1)C(=O)O (centres undefined) |  |
